Measured values reported in ChEMBL document CHEMBL1132157 (J Med Chem, 1999).

Key:
[1] = target: 5-hydroxytryptamine receptor 1B (Homo sapiens, UniProt P28222); test: Displacement of [3H]5-HT binding to cloned 5-hydroxytryptamine 1B receptor stably expressed in CHO cells; assay type: cell-based
Method in brief: (§1)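 Membranes from thawed CHO cells with human 5-HT1B or 5-HT1D, washed in 50 mM Tris-HCl pH 7.7, preincubated 10 min at 37 °C to remove endogenous 5-HT. Buffer holds 0.1% ascorbate, 10 μM pargyline and 4 mM CaCl2. Uses 2.0 nM [3H]5-HT, 30 min at 37 °C; 10 μM 5-HT defines nonspecific binding. Filtration; IC50 by nonlinear regression; duplicates, 2–5 occasions.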

[2] = target: T1, 5-hydroxytryptamine receptor 1D (Homo sapiens, UniProt P28221); test: Agonist-induced [35S]- GTPgammaS binding in CHO cells stably transfected with 5-hydroxytryptamine 1D receptor; assay type: cell-based
T1 sequence (P28221 whole entry): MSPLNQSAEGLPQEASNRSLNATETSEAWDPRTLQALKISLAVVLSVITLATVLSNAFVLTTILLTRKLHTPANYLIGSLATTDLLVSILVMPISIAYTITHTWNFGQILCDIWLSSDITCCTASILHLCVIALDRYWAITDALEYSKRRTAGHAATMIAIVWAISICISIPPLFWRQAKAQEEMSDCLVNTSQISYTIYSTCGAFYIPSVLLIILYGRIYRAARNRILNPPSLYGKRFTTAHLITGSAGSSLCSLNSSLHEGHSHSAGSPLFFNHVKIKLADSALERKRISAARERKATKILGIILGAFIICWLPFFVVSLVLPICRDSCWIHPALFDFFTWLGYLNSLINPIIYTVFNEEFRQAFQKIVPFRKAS
Method in brief: (§2)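 Membranes from thawed CHO cells with human 5-HT1D, prepared in ice-cold 20 mM Hepes/EDTA at pH 7.4, spun at 40000g. Assay buffer: 100 mM NaCl, 10 mM MgCl2, 0.1% ascorbate, 10 μM pargyline. GDP 100 μM plus drug, 20 min at 30 °C, then ice 15 min. Then 100 pM [35S]GTPγS, 30 min at 30 °C, filtration. Emax is taken as % of maximal 5-HT response; duplicates, 2–5 occasions.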

[3] = target: T1, 5-hydroxytryptamine receptor 1D; test: Displacement of [3H]5-HT binding to cloned human 5-hydroxytryptamine 1D receptor stably expressed in CHO cells; assay type: cell-based; method in brief: as §1
[4] = target: T1, 5-hydroxytryptamine receptor 1D; test: Maximum stimulation of [35S]GTP-gamma-S, binding in CHO cells expressing human 5-HT-1d relative to 5-HT; assay type: functional, cell-based; method in brief: as §2
[5] = Ratio of IC50 for human 5-HT1B to human 5-HT1D receptors

Sequence of 5-hydroxytryptamine receptor 1B (P28222 whole entry): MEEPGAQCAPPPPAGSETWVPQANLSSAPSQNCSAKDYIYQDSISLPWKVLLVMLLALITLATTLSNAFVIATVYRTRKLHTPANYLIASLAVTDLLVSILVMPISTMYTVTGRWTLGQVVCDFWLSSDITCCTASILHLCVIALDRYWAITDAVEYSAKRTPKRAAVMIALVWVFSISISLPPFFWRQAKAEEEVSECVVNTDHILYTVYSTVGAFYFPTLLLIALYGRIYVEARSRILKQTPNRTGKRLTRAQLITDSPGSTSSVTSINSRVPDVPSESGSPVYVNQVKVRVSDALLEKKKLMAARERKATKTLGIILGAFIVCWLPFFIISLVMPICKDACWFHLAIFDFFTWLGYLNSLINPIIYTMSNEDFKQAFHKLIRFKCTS

| Compound | IC50 [1] | EC50 [2] | IC50 [3] | Efficacy [4] | Selectivity [5] |
| --- | --- | --- | --- | --- | --- |
| c1cc(CNC2CCN(CCCc3c[nH]c4ccc(-n5cnnc5)cc34)CC2)ccn1 | 140 nM | 13 nM | 24 nM | 80% | 5.8 |
| CN(Cc1ccsc1)C1CCN(CCCc2c[nH]c3ccc(-n4cnnc4)cc23)CC1 | 35 nM | 4.2 nM | 1.5 nM | 93% | 23 |
| OC[C@H](NC1CCN(CCCc2c[nH]c3ccc(-n4cncn4)cc23)CC1)c1ccccc1 | 400 nM | 7.4 nM | 4.1 nM | 77% | 98 |
| C[C@@H](NC1CCN(CCCc2c[nH]c3ccc(-n4cncn4)cc23)CC1)c1ccccc1 | 420 nM | 18 nM | 18 nM | 69% | 23 |
| c1ccc(CNC2CCN(CCCc3c[nH]c4ccc(-n5cnnc5)cc34)CC2)nc1 | 76 nM |  | 14 nM |  | 5.4 |
| CN(Cc1cccs1)C1CCN(CCCc2c[nH]c3ccc(-n4cnnc4)cc23)CC1 | 140 nM | 3.5 nM | 4.3 nM | 81% | 33 |
| CC(=O)Nc1ccc(CN(C)C2CCN(CCCc3c[nH]c4ccc(-n5cnnc5)cc34)CC2)cc1 | 100 nM |  | 19 nM |  | 5.3 |
| CN(C1CCN(CCCc2c[nH]c3ccc(-n4cnnc4)cc23)CC1)S(=O)(=O)c1ccccc1 | 10 nM |  | 1.5 nM |  | 6.7 |
| O=S(=O)(NCC1CCN(CCCc2c[nH]c3ccc(-n4cnnc4)cc23)CC1)c1ccccc1 | 60 nM | 12 nM | 6.2 nM | 73% | 10 |
| C[C@@H](NC1CCN(CCCc2c[nH]c3ccc(-n4cnnc4)cc23)CC1)c1ccccc1 |  | 13 nM | 0.4 nM | 90% | 88 |
| Oc1nc2ccccc2n1C1CCN(CCCc2c[nH]c3ccc(-n4cnnc4)cc23)CC1 | 74 nM | 2.2 nM | 1.2 nM | 72% | 62 |
| CC(=O)Nc1ccc(CN(C)CC2CCN(CCCc3c[nH]c4ccc(-n5cnnc5)cc34)CC2)cc1 | 24 nM | 2.8 nM | 0.6 nM | 94% | 40 |
| CC(=O)Nc1ccc(CCNC2CCN(CCCc3c[nH]c4ccc(-n5cnnc5)cc34)CC2)cc1 | 170 nM |  | 12 nM |  | 14 |
| CN(Cc1ccccc1)C1CCN(CCCc2c[nH]c3ccc(-n4cnnc4)cc23)CC1 |  |  |  |  | 67 |
| CC(=O)Nc1ccc(CCN(C)C2CCN(CCCc3c[nH]c4ccc(-n5cnnc5)cc34)CC2)cc1 | 66 nM |  | 5.7 nM |  | 12 |
| OC[C@H](NC1CCN(CCCc2c[nH]c3ccc(-n4cnnc4)cc23)CC1)c1ccccc1 |  | 1.7 nM |  | 95% | 85 |
| O[C@H]1Cc2ccccc2C1NC1CCN(CCCc2c[nH]c3ccc(-n4cnnc4)cc23)CC1 (stereo partly drawn) | 300 nM |  | 37 nM |  | 8.1 |
| c1cncc(CNC2CCN(CCCc3c[nH]c4ccc(-n5cnnc5)cc34)CC2)c1 | 140 nM |  | 35 nM |  | 4 |
| COC[C@H](NC1CCN(CCCc2c[nH]c3ccc(-n4cnnc4)cc23)CC1)c1ccc(F)cc1 | 89 nM |  | 1.4 nM |  | 64 |
| CN(Cc1ccc(S(C)(=O)=O)cc1)CC1CCN(CCCc2c[nH]c3ccc(-n4cnnc4)cc23)CC1 | 66 nM |  | 8.1 nM |  | 8.1 |
| CC(=O)Nc1ccc([C@@H](C)NCC2CCN(CCCc3c[nH]c4ccc(-n5cnnc5)cc34)CC2)cc1 | 8.9 nM |  | 1.5 nM |  | 5.9 |
| C[C@@H](NCC1CCN(CCCc2c[nH]c3ccc(-n4cnnc4)cc23)CC1)c1ccccc1 | 14 nM |  | 1.4 nM |  | 10 |

| Compound | IC50 [1] | EC50 [2] | IC50 [3] | Efficacy [4] | Selectivity [5] |
| --- | --- | --- | --- | --- | --- |
| CN(Cc1ccc(S(C)(=O)=O)cc1)C1CCN(CCCc2c[nH]c3ccc(-n4cnnc4)cc23)CC1 | 140 nM |  | 18 nM |  | 7.8 |
| O=C(c1ccc(F)cc1)C1CCN(CCn2c(=O)[nH]c3ccccc3c2=O)CC1 [KETANSERIN] | > 10000 nM |  | 270 nM |  | > 37 |
| OC[C@H](NCC1CCN(CCCc2c[nH]c3ccc(-n4cnnc4)cc23)CC1)c1ccccc1 | 79 nM |  | 5.9 nM |  | 13 |
| c1cc2[nH]cc(CCN3CCCC3)c2cc1-n1cnnc1 |  |  |  |  | 9 |
| CN(CC1CCN(CCCc2c[nH]c3ccc(-n4cnnc4)cc23)CC1)S(=O)(=O)c1ccccc1 | 18 nM |  | 1.6 nM |  | 11 |
| CC(=O)Nc1ccc(C(=O)N(C)CC2CCN(CCCc3c[nH]c4ccc(-n5cnnc5)cc34)CC2)cc1 | 40 nM |  | 17 nM |  | 2.4 |
| C[C@H](NCC1CCN(CCCc2c[nH]c3ccc(-n4cnnc4)cc23)CC1)c1ccccc1 | 58 nM |  | 4.4 nM |  | 13 |
| CNS(=O)(=O)Cc1ccc2[nH]cc(CCCN3CCC(N[C@H](C)c4ccccc4)CC3)c2c1 | 260 nM |  | 43 nM |  | 6 |
| CC(C)=CCCN(C)C1CCN(CCCc2c[nH]c3ccc(-n4cnnc4)cc23)CC1 | 24 nM |  | 2.6 nM |  | 9.2 |
| CN(Cc1ccco1)C1CCN(CCCc2c[nH]c3ccc(-n4cnnc4)cc23)CC1 | 89 nM |  | 9.3 nM |  | 9.6 |
| CN(Cc1ccccc1)CC1CCN(CCCc2c[nH]c3ccc(-n4cnnc4)cc23)CC1 | 27 nM |  | 0.9 nM | 93% | 30 |
| NC1CCN(CCCc2c[nH]c3ccc(-n4cnnc4)cc23)CC1 | 63 nM |  | 12 nM |  | 5.3 |
| CN(C)C[C@H](NC1CCN(CCCc2c[nH]c3ccc(-n4cnnc4)cc23)CC1)c1ccccc1 | 13 nM |  | 1.5 nM |  | 8.7 |
| C=CCN(C)C1CCN(CCCc2c[nH]c3ccc(-n4cnnc4)cc23)CC1 | 320 nM |  | 20 nM |  | 16 |
| CN(CC1CCN(CCCc2c[nH]c3ccc(-n4cnnc4)cc23)CC1)C(=O)Nc1ccccc1 | 6.2 nM |  | 5.9 nM |  | 1.1 |
| OC[C@@H](NCC1CCN(CCCc2c[nH]c3ccc(-n4cnnc4)cc23)CC1)c1ccccc1 | 34 nM |  | 3.4 nM |  | 10 |
| CN(C(=O)Nc1ccccc1)C1CCN(CCCc2c[nH]c3ccc(-n4cnnc4)cc23)CC1 | 140 nM |  | 18 nM |  | 7.8 |
| CN(CC1CCN(CCCc2c[nH]c3ccc(-n4cnnc4)cc23)CC1)[C@@H](CO)c1ccccc1 | 85 nM |  | 6 nM |  | 14 |
| CC(=O)Nc1ccc(CNCC2CCN(CCCc3c[nH]c4ccc(-n5cnnc5)cc34)CC2)cc1 | 8.9 nM |  | 4.2 nM |  | 2.1 |
| CN(CC1CC1)C1CCN(CCCc2c[nH]c3ccc(-n4cnnc4)cc23)CC1 | 260 nM |  | 22 nM |  | 12 |
| c1ccc(NCC2CCN(CCCc3c[nH]c4ccc(-n5cnnc5)cc34)CC2)nc1 | 3.3 nM |  | 1.7 nM |  | 1.9 |
